High-throughput results deposited in PubChem BioAssay by SRMLSC.
Most compounds without a hit are left out; they make up all but 6.3% or so of the library.
PostGolgi ctrl: growth of the yeast control strain, post-Golgi counter-screen. 98,000 tested, 5% active. efflux-deficient yeast background strain, growth absorbance A615, 16 h. inhibition, % at 10 µM
Ecoli WT expand: blocks growth of wild type E. coli BW25113 | OD600 absorbance | growth inhibition, % at 100 µM | 98,000 tested, 0.15% active | AID 710;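 active = growth inhibition above about 50% at one test dose, limit read from the data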;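 note: growth measured after 20 h incubation at 37 °C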
PostGolgi yeast: growth inhibition of a yeast mutant, post-Golgi transport screen. 98,000 tested, 0.9% active. post-Golgi transport phenotypic cell assay. inhibition, % at 10 µM;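 note: yeast cells grown in 1536-well plates; yeast grown about 18 h at 30C before absorbance read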
Ecoli tolC: blocks growth of E. coli BW25113 tolC mutant; OD615; growth inhibition, % at 10 µM (by protocol); 65,000 tested, 2.2% active; AID 573;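 active = growth inhibition at or above a cutoff equal to the mean over every tested compound plus 3 SD, cut at about 60% in these data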;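 note: growth measured after 20 h incubation at 37 °C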
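signal = optical density read at 615 nm | test system = E. coli ΔtolC::kan strain BW25113 | timing = 20 h compound exposure of bacteria at 37 °C | buffer or medium = LB medium plus 50 µg/mL kanamycin | compound dosing = 10 µM final, single dose | evaluation = % inhibition of E. coli growth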
* = called active by the depositor; . = no result given. Cut-off read from the data, not from the text of the source, unless noted: active = inhibition above about 30%; inactive = the rest.

SMILES | PostGolgi ctrl | Ecoli WT expand | PostGolgi yeast | Ecoli tolC
Cc1nn(-c2ccc(Cl)c(Cl)c2)c(=O)c2ccccc12 | 49* | 2 | -1 | .
COc1ccc2c(c1)c(=O)oc1cc(OCC(=O)N3CCCC(C)C3)ccc12 (stereo unspecified) | 59* | -4 | 5 | 24
N#Cc1c(NC(=O)CSc2nnc(-c3ccccc3)o2)sc2c1CCCC2 | 7 | -2 | 13 | .
O=C(CSCc1cccc(Br)c1)N1CCOCC1 | 11 | -6 | 2 | -15
N#CC(C(=O)CCN1C(=O)C2CC=CCC2C1=O)c1nc2ccccc2[nH]1 (stereo unspecified) | 13 | 6 | -2 | -5
O=C(c1cc(C2CC2)on1)N1CCN(C(c2ccccc2)c2ccccc2)CC1 | 13 | -4 | 4 | 65*
CCCCC(CC)Cn1c2nc3ccccc3nc2c2c(=N)oc(C)nc21 (stereo unspecified) | 72* | -3 | 0 | 1
COc1ccccc1N/C(=N/S(=O)(=O)c1ccc(C)cc1)c1ccc(Cl)cc1 | 25 | -19 | -3 | .
Cc1ccc2nc(/C(C#N)=C\c3ccc([N+](=O)[O-])o3)[nH]c2c1 | 99* | 17 | 103* | .
CCCN(CCC)c1nc(Cl)nc(NCc2ccco2)n1 | 38* | -4 | 21 | .
CN1CCN(c2cc(-c3ccccc3)nc3cc(-c4ccc(F)cc4)nn23)CC1 | 73* | -5 | 23 | .
Cc1cc(N2C(=O)C(=O)/C(=C(/O)c3ccc(F)cc3)C2c2cccc(Br)c2)no1 (stereo unspecified) | 11 | -1 | 7 | 9
CCOc1ccc(NS(=O)(=O)c2ccc(OCC(=O)N3CCCC3)cc2)cc1 | 6 | -4 | -3 | -4
Cc1ccc(CN2C(=O)CCC2C(=O)NCCN2CCN(c3cccc(Cl)c3)CC2)cc1 (stereo unspecified) | . | . | . | 6
CCOC(=O)C1CCCN(C(=S)Nc2cc(C)cc(C)c2)C1 (stereo unspecified) | 1 | 8 | 4 | .
Oc1oc(-c2ccccc2)nc1C=Nc1cccc2ccccc12 | 40* | -17 | 12 | .
O=C(C#Cc1ccccc1)c1ccc([N+](=O)[O-])cc1 | 36* | 2 | 11 | .
COC(=O)CN1C(c2ccccc2)=Nc2ccc(Cl)cc2C1c1ccccc1 (stereo unspecified) | 30* | -13 | 8 | .
CC1=C(C#N)C(=O)NC(C)(C)C1 | 37* | -1 | 1 | -11
CC(C)(C)c1csc(NC(=O)Cn2cnc3ccccc3c2=O)n1 | 1 | 1 | 1 | 45
O=C(Nc1cccc2cccnc12)c1ccc(Br)o1 | 16 | 7 | 16 | 93*
COc1ccc(S(=O)(=O)N2CCc3ccccc32)cc1C(=O)OCc1nnc(-c2ccccc2)o1 | 16 | -2 | 7 | -4
O=S(=O)(NCc1csc(-c2ccccc2)n1)c1ccc(Cl)s1 | 33* | -1 | 3 | 46
O=c1c2ccccc2nc(N2CCN(c3ccccc3)CC2)n1Cc1ccccc1 | 29 | -13 | -3 | 28
CC(C)NC(=O)C(OC(=O)c1ccccc1)C(OC(=O)c1ccccc1)C(=O)O (stereo unspecified) | 5 | -1 | -1 | .
SMILES | PostGolgi ctrl | Ecoli WT expand | PostGolgi yeast | Ecoli tolC
COc1ccc(C)cc1NC(=O)CN1CCN(S(=O)(=O)c2ccc(F)cc2)CC1 | 31* | -2 | 2 | 0
CCCCNC(=O)c1cc2c(-c3ccc(Cl)cc3)nn(C)c2s1 | 2 | -6 | -2 | -2
COc1ccc(C2=Nn3c(nnc3-c3ccc(OC)cc3)SC2)cc1 | 42* | -1 | 29 | 27
CC(=O)C1=C(C)N=c2s/c(=C/c3ccc4c(c3)OCO4)c(=O)n2C1c1ccc(N(C)C)cc1 (stereo unspecified) | . | . | . | -1
Cc1cc(NC(=O)c2cc(-c3ccc(C)s3)nc3ccccc23)no1 | 14 | -4 | -10 | .
Cc1nnc(C)n1/N=C/c1cc(Br)ccc1O | -1 | 8 | 3 | -10
O=C(NCc1ccc2c(c1)OCO2)C1CCCN1C(=O)Nc1ccccc1 (stereo unspecified) | -1 | 2 | 33* | -12
O=[N+]([O-])c1ccc(N2CCN(S(=O)(=O)c3ccccc3)CC2)cc1NCc1cccnc1 | 18 | -14 | -7 | .
CSc1nnc(-c2ccc(S(=O)(=O)N3CCCC3)cc2)n1C | 7 | -6 | 3 | -14
COc1ccc(-n2c(SCC(=O)NNC(=O)c3ccccc3C)nnc2-c2ccncc2)cc1 | -5 | 6 | 0 | .
CCC1CC2CC(NC(C)=O)C1C2 (stereo unspecified) | 33* | -1 | 0 | .
CCC(C(=O)OC)n1cnc2c(cnn2-c2ccc(Cl)cc2)c1=O (stereo unspecified) | 41* | -2 | 1 | 1
Cc1nn(-c2ccccc2)c2sc(C(=O)O)cc12 | 2 | -7 | -2 | 2
COc1cccc(C(=O)N/N=C/c2cn[nH]c2-c2ccc(OC)cc2OC)c1 | 0 | 2 | -10 | .
CCOC(=O)C1CCN(c2nc3cc(OC)ccc3cc2C#N)CC1 | 16 | -8 | 3 | 75*
CCCCSC1=C(C#N)C(c2ccccc2C)C(C(=O)OCC)C(=O)N1 (stereo unspecified) | 15 | -7 | 7 | 71*
c1ccc(-c2ccc(-c3cn4c(n3)CCC4)cc2)cc1 | 33* | -2 | 0 | .
Fc1ccc(Br)cc1C1C=C(c2ccc(Br)s2)Nc2ncnn21 (stereo unspecified) | 4 | -13 | 3 | 69*
Cc1cc(NC(=O)CCC(=O)N(CC(=O)NC2CCCC2)c2ccc3c(c2)OCCO3)no1 | -3 | 0 | -1 | -14
COc1cc(OC)cc(C(=O)N2CCN(c3ncccn3)CC2)c1 | -1 | 3 | 9 | -8
O=S(=O)(Nc1nc2ccccc2s1)c1ccc(Cl)s1 | 31* | 9 | 8 | .
Cc1ccc(OS(=O)(=O)c2ccccc2)c(/C=N/N=C2\NC(=O)C(C)S2)c1 (stereo unspecified) | 41* | -4 | -5 | .
Cc1ccc(C(=O)c2c(NC(=O)c3cccnc3)sc3c2CCCC3)cc1 | 33* | -16 | -10 | .
CCC(=O)c1ccc(OCC(O)CN(CCc2ccccc2)Cc2ccccc2)cc1 (stereo unspecified) | 52* | -11 | 6 | .
Cc1sc(NC(=O)c2ccco2)nc1-c1ccc2c(c1)CC(C)N2C(=O)C1CC1 (stereo unspecified) | 33* | -10 | 3 | 26
SMILES | PostGolgi ctrl | Ecoli WT expand | PostGolgi yeast | Ecoli tolC
O=C(Nc1ccc(-c2nc3ccccc3o2)cc1)c1cccnc1 | 17 | -5 | -8 | .
CCN(CC)c1nc2cc(OC)ccc2cc1C#N | -3 | 4 | 39* | 34
CC(=O)C(N=Nc1ccccc1)(Sc1nnc(-c2ccccc2)n1-c1ccccc1)C(=O)Nc1ccccc1 (stereo unspecified) | 1 | -8 | 9 | .
O=C(CSCC(=O)OCn1nnc2ccccc2c1=O)Nc1ccc(Cl)cc1 | 32* | 3 | 0 | -7
O=C(Nc1ccccc1C(=O)OCc1nnc(-c2ccccc2)o1)c1ccco1 | 48* | -11 | -1 | 6
CC1=CC(C)(C)N(S(=O)(=O)c2ccc(C)cc2)c2ccc(C)cc21 | 60* | -9 | 1 | .
COc1cc(SC#N)ccc1N=Cc1c(C)[nH]n(-c2ccc(Cl)cc2)c1=O | 32* | -7 | 10 | .
CSc1nc(Oc2ccc(=O)n(C)n2)nc(N(C)C)n1 | 3 | -2 | -21 | .
Cc1nc2cc(CC(=O)O)ccc2o1 | 14 | 2 | 0 | .
